Experiment [1] relates to Human immunodeficiency virus 1. Nature of the experiment: Effective concentration against HIV-1 induced cytopathogenicity in MT-4 cells. Type of experiment: functional, organism-based, MT4. In short, it runs like this:
(§1)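 MT-4 cells (1 × 10⁴/well) incubated with serial compound dilutions (200 mM DMSO stock diluted in medium), with or without HIV-1 IIIB (100 CCID₅₀/well), 4 days at 37 °C in RPMI 1640 with 10% FCS. Viable cells counted by MTT. CC₅₀ from mock-infected cells and EC₅₀ as 50% protection from virus-induced cytopathicity, run in parallel. Mean of at least two experiments.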

In experiment [2] the test system is MT4. Nature of the experiment: Cytotoxicity against MT-4 cells. Type of experiment: functional, Homo sapiens. In short, it runs like this: as §1
Experiment [3] deals with Human immunodeficiency virus type 1 reverse transcriptase (Human immunodeficiency virus 1, UniProt Q72547). The experiment is described as follows: Inhibitory activity against HIV-1 recombinant reverse transcriptase.
Experiment [4] concerns MT4. Nature of the experiment: CC50/EC50 ratio of the compound. The format is functional. The essentials: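 Selectivity index, calculated as CC₅₀/EC₅₀. Both values come from the parallel MTT readout in mock-infected and HIV-1 IIIB-infected MT-4 cells (4-day incubation at 37 °C).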
Experiment [5] concerns Human immunodeficiency virus 1. The experiment is described as follows: Anti-HIV-1 activity determined as dose required to reduce p24 antigen levels. The format is functional.
[6] abbreviates: Human immunodeficiency virus 1, MT4.

Molecules are shown by their SMILES.

For orientation: EC50 means the midpoint of the concentration-response curve. A low value points to an effect from little substance. What is called CC50 is the concentration giving 50% cytotoxicity. For orientation: IC50 means the point on the concentration scale where inhibition reaches its midpoint. Take `CC(c1cc(O)nc(SC2CCCC2)n1)c1cccc2ccccc12` (configuration not stated): in experiment [1] (setting [6]), the EC50 worked out at 500 nM. The molecule further gave a half-maximal cytotoxic concentration (CC50) in experiment [2] (Homo sapiens, MT4) of 93000 nM. Also, in experiment [3], the IC50 came out at 400 nM. Besides, in experiment [4], the Selectivity index is 186.
In turn, `Cc1c(C(C)c2c(F)cccc2F)nc(SC2CCCC2)[nH]c1=O` (stereo in doubt; [-]3w) had an EC50 in experiment [1] (mt4) of 70 nM. Further, in experiment [2], the CC50 is 200000 nM. The half-maximal inhibitory concentration (IC50) in experiment [3] was determined as 1000 nM. In addition, the Selectivity index in experiment [4] is on record as more than 286.
As to `CCCCSc1nc(O)cc(C(C)c2c(F)cccc2F)n1` (configuration not stated), in experiment [1] (setting [6]), the EC50 stood at 70 nM. The cytotoxic concentration (CC50) in experiment [2] (Homo sapiens, MT4) was more than 200000 nM. The Selectivity index in experiment [4] was determined as 2857.
In general, EC90 refers to the concentration needed for an effect of 90%. What is called EC99 is the point of the concentration-response curve where the effect stands at 99%. In experiment [5], `CC(C)Sc1nc(Cc2c(F)cccc2F)cc(=O)[nH]1` came in with a 90% effect concentration (EC90) of 42 nM, an EC99 of 0.083 µM and an EC99.9 of 0.19 µM. The EC50 in experiment [1] (setting [6]) is 50 nM. Besides, the Selectivity index in experiment [4] is recorded as more than 4000.
In turn, `CCC(C)Sc1nc(O)c(C)c(Cc2c(F)cccc2F)n1` (configuration not stated) came in with a concentration for a half-maximal effect (EC50) in experiment [1] (setting [6]) of 50 nM. Also, in experiment [2] (Homo sapiens, MT4), the CC50 is more than 200000 nM. In addition, the Selectivity index in experiment [4] is listed as more than 4000.
The corresponding values for `CC(c1cc(O)nc(SC2CCCC2)n1)c1c(Cl)cccc1Cl` (configuration not stated) are 1000 nM, 78300 nM and 78.3.
On to `CSc1nc(O)cc(C(C)c2c(F)cccc2F)n1` (configuration not stated), for which, in experiment [1] (setting [6]), the EC50 came out at 180 nM. Half-maximal cytotoxicity in experiment [2] (Homo sapiens, MT4) (CC50) was put at 20800 nM. For the same molecule, the IC50 in experiment [3] was determined as 200 nM. The Selectivity index in experiment [4] was determined as 115.
With `CC(C)CSc1nc(O)cc(C(C)c2c(F)cccc2F)n1` (configuration not stated), the EC50 in experiment [1] (setting [6]) is 50 nM. In addition, in experiment [2] (Homo sapiens, MT4), the CC50 was more than 200000 nM. For the same molecule, the Selectivity index in experiment [4] is recorded as more than 4000.
`CCC(c1ccccc1)c1cc(O)nc(SC2CCCCC2)n1` (configuration not stated) displayed an EC50 in experiment [1] (setting [6]) of 1300 nM. The molecule also showed a 50% cytotoxic concentration (CC50) in experiment [2] (Homo sapiens, MT4) of more than 200000 nM. Besides, the IC50 in experiment [3] was 3700 nM. Also, in experiment [4], the Selectivity index is listed as more than 154.
In experiment [5], `CCOCn1c(Cc2ccccc2)c(C(C)C)c(=O)[nH]c1=O` [EMIVIRINE] gave a concentration for an effect of 90% (EC90) of 14 nM, an EC99 of 0.041 µM and an EC99.9 of 0.082 µM. The molecule also gave an EC50 in experiment [1] (setting [6]) of 30 nM. Also, the Selectivity index in experiment [4] is 6666.
For `CC(c1ccccc1)c1cc(O)nc(SC2CCCC2)n1` (configuration not stated), a half-maximal effect in experiment [1] (setting [6]) (EC50) was put at 600 nM. Moreover, the CC50 in experiment [2] (Homo sapiens, MT4) was found to be 159000 nM. Moreover, the IC50 in experiment [3] worked out at 2100 nM. The Selectivity index in experiment [4] is 333.
In experiment [1] (mt4), `Cc1c(C(C)c2c(F)cccc2F)nc(SC2CCCC2)[nH]c1=O` (stereo in doubt; [+]3w) gave an EC50 of 2 nM. This molecule also came in with a CC50 in experiment [2] (Homo sapiens, MT4) of more than 200000 nM. Also, the IC50 in experiment [3] was 8 nM. For the same molecule, the Selectivity index in experiment [4] is more than 100000.
Take `CC(c1ccccc1)c1cc(O)nc(SC2CCCCC2)n1` (configuration not stated): the EC50 in experiment [1] (setting [6]) was 600 nM. The same molecule had a CC50 in experiment [2] (Homo sapiens, MT4) of 149000 nM. In experiment [4], the Selectivity index was found to be 248.
The molecule `CCC(c1ccccc1)c1cc(O)nc(SC2CCCC2)n1` (configuration not stated) registered an EC50 in experiment [1] (setting [6]) of 1000 nM. In experiment [2] (Homo sapiens, MT4), the CC50 is more than 200000 nM. Also, the IC50 in experiment [3] was more than 10000 nM. In experiment [4], the Selectivity index is more than 200.
In experiment [1] (setting [6]), `Cc1c(O)nc(SC2CCCCC2)nc1C(C)c1c(F)cccc1F` (configuration not stated) showed an EC50 of 18 nM. In experiment [2] (Homo sapiens, MT4), this molecule had a CC50 of more than 200000 nM. The Selectivity index in experiment [4] is more than 11111.
`CCC(c1cc(O)nc(SC2CCCCC2)n1)c1c(Cl)cccc1Cl` (configuration not stated) showed a 50% effective concentration (EC50) in experiment [1] (setting [6]) of 3600 nM. Moreover, the CC50 in experiment [2] (Homo sapiens, MT4) was more than 200000 nM. Further, the Selectivity index in experiment [4] was more than 55.5.
Take `O=c1cc(Cc2c(F)cccc2F)nc(SC2CCCC2)[nH]1`: in experiment [5], the 90% effect concentration (EC90) is 80 nM, the EC99 worked out at 0.15 µM and the EC99.9 is 0.3 µM. Besides, the EC50 in experiment [1] (setting [6]) came out at 80 nM. The Selectivity index in experiment [4] is more than 2500.
`CCC(C)Sc1nc(O)cc(C(C)c2ccccc2)n1` (configuration not stated) returned an EC50 in experiment [1] (setting [6]) of 230 nM. In experiment [2] (Homo sapiens, MT4), this molecule yielded a CC50 of 200000 nM. Besides, the Selectivity index in experiment [4] was 870.
In experiment [5], `Cc1c(Cc2c(F)cccc2F)nc(SC(C)C)[nH]c1=O` came in with an EC90 of 26 nM, an EC99 of 0.065 µM and an EC99.9 of 0.15 µM. Also, a half-maximal effect in experiment [1] (setting [6]) (EC50) was put at 50 nM. In addition, the Selectivity index in experiment [4] is more than 4000.
In turn, `CCC(c1ccccc1)c1cc(O)nc(SC(C)C)n1` (configuration not stated) yielded an EC50 in experiment [1] (setting [6]) of 800 nM. This molecule also returned a CC50 in experiment [2] (Homo sapiens, MT4) of 200000 nM. For the same molecule, in experiment [3], the IC50 was found to be 2300 nM. Moreover, the Selectivity index in experiment [4] amounted to 250.
As for `CCC(c1cc(O)nc(SC2CCCCC2)n1)c1c(F)cccc1F` (configuration not stated), in experiment [1] (setting [6]), the EC50 turned out to be 50 nM. Besides, in experiment [2] (Homo sapiens, MT4), the CC50 was more than 200000 nM. Besides, the Selectivity index in experiment [4] was 2600.
The corresponding values for `CC(c1cc(O)nc(SC2CCCCC2)n1)c1c(Cl)cccc1Cl` (configuration not stated) are 2900 nM, more than 200000 nM and more than 69.

(Values after ChEMBL document CHEMBL1134546, “Structure-based design, synthesis, and biological evaluation of conformationally restricted novel 2-alkylthio-6-[1-(2,6-difluorophenyl)alkyl]-3,4-dihydro-5-alkylpyrimidin-4(3H)-ones as non-nucleoside inhibitors of HIV-1 reverse transcriptase” (J Med Chem, 2001).)
